Laboratory results: the array DNA melting data of Ke et al. (doi:10.1101/2024.01.08.574731)

Legend:
[1] = folding enthalpy; higher = less favourable; fluorescence melt of hairpins on a sequencing array, two-state fit; settings: sodium 0.088 M
How it was run: (§1)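 Folding enthalpy and melting temperature come from bootstrapped two-state fits to Cy3 fluorescence of library hairpins carrying annealed Cy3 and quencher oligos on a sequenced MiSeq flow cell. Imaging was done in 50 mM Na-HEPES pH 8.0, 25 mM NaCl, stepping by 2.5 °C up to 60 °C, and signals were normalised to pre-quench Cy3 and to control constructs. Results of four replicates were combined by inverse variance, and fitted temperatures were raised by 9.35 °C to match UV melts.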

[2] = melting temperature; fluorescence melt of hairpins on a sequencing array, two-state fit, raised by 9.35 °C to match UV melts; settings: sodium 0.088 M
How it was run: as §1

| Sequence | folding enthalpy [1] | Tm [2] |
| --- | --- | --- |
| GGTTCCGCGAAAGCGACC (((..(((....)))))) | -8.82 kcal/mol | 28.4 °C |
| GCTCTGCGAAAGCCGCGC ((.(.((....)).).)) | -15 kcal/mol | 39.4 °C |
| GCGTTGCGAAAGCCCCGC (((..((....))..))) | -18.2 kcal/mol | 48.3 °C |
| GGACCGCGAAAGCGCTCC (((.(((....))).))) | -16.2 kcal/mol | 46.8 °C |
| GGCTTCGAAAGAAAAGCC ((((((....)))..))) | -28 kcal/mol | 46.6 °C |
| GCGAACGAAAGTTGGCGC ((((((....)))..))) | -32.8 kcal/mol | 53.9 °C |
| GATCGGAAACCGATC ((((((...)))))) | -38 kcal/mol | 56 °C |
| GGGTTTCGAAAGAATCCC (((.(((....))).))) | -36.6 kcal/mol | 50.1 °C |
| GGGTAGGCGAAAGCCCCC (((..(((....)))))) | -16.9 kcal/mol | 53 °C |
| GATCATACACATGATC ((((((....)))))) | -36 kcal/mol | 47.2 °C |
| GATCGGGTGCCCGATC ((((((....)))))) | -36.7 kcal/mol | 60.1 °C |
| GCTACGCGAAAGCTGAGC (((..((....))..))) | -15.2 kcal/mol | 46.2 °C |
| GGCTGCGCGAAAGCGGCC (((..(((....)))))) | -19.2 kcal/mol | 60.3 °C |
| GCGAAGTTTCGC ((((....)))) | -18.2 kcal/mol | 50.7 °C |
| CGAGACCGGAAACGGTCG (((..(((....)))))) | -23.4 kcal/mol | 57.1 °C |
| GATCGACGTTTCGATC ((((((....)))))) | -42.5 kcal/mol | 50.9 °C |
| GGGGGAGGAAACTCCCTC (.(((((....))))).) | -19.3 kcal/mol | 54.6 °C |
| GGCCATGGAAACATGACC ((.((((....)))).)) | -29.2 kcal/mol | 47.6 °C |
| GATCACCCCGTGATC ((((((...)))))) | -43.2 kcal/mol | 57.5 °C |
| GCCAGCGAAAGCTCAGGC ((((((....)))..))) | -30.4 kcal/mol | 49.9 °C |
| GGTTACGAAAGTAACC ((((((....)))))) | -34.7 kcal/mol | 67.5 °C |
| GATCGGTGCCCCGATC ((((((....)))))) | -29.1 kcal/mol | 57 °C |
| GCGGAGGACCGC ((((....)))) | -19.5 kcal/mol | 52.4 °C |

| Sequence | folding enthalpy [1] | Tm [2] |
| --- | --- | --- |
| GTCCTCGAAAGAGATGAC ((((((....)))..))) | -16.2 kcal/mol | 33.4 °C |
| GGTCCCGAAAGGGAAACC ((((((....)))..))) | -15.3 kcal/mol | 43.2 °C |
| GATCGGCACTCCGATC ((((((....)))))) | -40.5 kcal/mol | 57.1 °C |
| GATCGAAACGTCGATC ((((((....)))))) | -41.4 kcal/mol | 50.3 °C |
| CGCGGAACCGTCCGCG ((((((....)))))) | -31.9 kcal/mol | 68.4 °C |
| GGTTCTCGAAAGAGGACC (((.(((....))).))) | -42.8 kcal/mol | 57.2 °C |
| GTCGTTCGAAAGAAGGAC (((.(((....))).))) | -38.1 kcal/mol | 52.2 °C |
| GTGAAACGAAAGTTCCAC (((.(((....))).))) | -22.8 kcal/mol | 43.9 °C |
| GGTTTGGGAAACTAGACC (((.(.(....).).))) | -18.1 kcal/mol | 30.7 °C |
| GGGTTGGGAAACTGACCC ((((..(....)..)))) | -26.5 kcal/mol | 45.1 °C |
| GCCTGCGAAAGCACGGGC ((((((....)))..))) | -22.4 kcal/mol | 53 °C |
| GCCGAGCGAAAGCTTTGC ((..(((....)))..)) | -12.6 kcal/mol | 39.1 °C |
| GATCAAGCACTTGATC ((((((....)))))) | -38.4 kcal/mol | 50.4 °C |
| GGGCATGGAAACATGTCC ((.((((....)))).)) | -43.4 kcal/mol | 54.3 °C |
| GGCATACGAAAGTACGCC (((.(((....))).))) | -32.1 kcal/mol | 51.8 °C |
| GTGGACGCGAAAGCGCAC (((..(((....)))))) | -15.4 kcal/mol | 47.8 °C |
| GCTAGAGCGAAAGCTAGC (((..(((....)))))) | -21.7 kcal/mol | 47.4 °C |
| GATGGTGCGAAAGCAATC (((..(((....)))))) | -8.86 kcal/mol | 28.7 °C |
| GTCATCGAAAGATCGAC ((((((....))).))) | -22.1 kcal/mol | 35.7 °C |
| CGGGTCCGGAAACGGCCG (((..(((....)))))) | -14.3 kcal/mol | 47.5 °C |
| GCAGCGCGAAAGCTCCGC ((.(.((....)).).)) | -11.6 kcal/mol | 37.9 °C |
| GTTTACGCGAAAGCGAAC (((..(((....)))))) | -9.1 kcal/mol | 31.8 °C |
| GCTTTGGGAAACCGAAGC ((((.((....)).)))) | -39.5 kcal/mol | 52.5 °C |

| Sequence | folding enthalpy [1] | Tm [2] |
| --- | --- | --- |
| CGCGGAAATGTCCGCG ((((((....)))))) | -32.5 kcal/mol | 69.1 °C |
| GATCCTCGACAGGATC ((((((....)))))) | -35.6 kcal/mol | 48.5 °C |
| GATCAGCGAAAGCTCATC (((.(((....))).))) | -13 kcal/mol | 29.8 °C |
| GTCGGCGAAAGCCAAGAC ((((((....)))..))) | -15.2 kcal/mol | 49.9 °C |
| GCCATAGCGAAAGCTGGC (((..(((....)))))) | -25.5 kcal/mol | 56.5 °C |
| GATCTGTCATCAGATC ((((((....)))))) | -38.1 kcal/mol | 50.1 °C |
| GATCTGATGCCAGATC ((((((....)))))) | -33.4 kcal/mol | 47.5 °C |
| GCTTGTGGAAACGCAAGC (((((.(....).))))) | -39.5 kcal/mol | 55.6 °C |
| AGTAACTGAAAAGTTACT (((((((....))))))) | -32.3 kcal/mol | 51.6 °C |
| GCGATTGGAAACGATCGC (((((.(....).))))) | -49 kcal/mol | 56.4 °C |
| GCACGGCGAAAGCACTGC (((..((....))..))) | -20.1 kcal/mol | 40.5 °C |
| GGAACGGGAAACCGTTTC (.(((((....))))).) | -24.5 kcal/mol | 49.7 °C |
| GAGAGGGGAAACCCTCTC (((((((....))))))) | -39 kcal/mol | 63.5 °C |
| GCGTACTAACGC ((((....)))) | -27.2 kcal/mol | 53 °C |
| GGCCCCTCGAAAGAGGCC (((..(((....)))))) | -15.6 kcal/mol | 43.8 °C |
| GACTTAGGAAACTAGGTC (((.(((....))).))) | -32.1 kcal/mol | 36.8 °C |
| GATCTCCGAAAGGAAATC (((.(((....))).))) | -25.1 kcal/mol | 34.2 °C |
| GATCGCCTACGCGATC ((((((....)))))) | -39.5 kcal/mol | 67.4 °C |
| GCCTCGCGAAAGCGGGC (((.(((....)))))) | -16.4 kcal/mol | 67.7 °C |
| GCCACGCGAAAGCATGGC ((((.((....)).)))) | -32.9 kcal/mol | 66.8 °C |
| GCCACGCGAAAGCGCAGC ((..(((....)))..)) | -10.6 kcal/mol | 43.6 °C |
| GGTGGTGAAAACCACC ((((((....)))))) | -32.5 kcal/mol | 68.2 °C |
| GGTCTAACGAAAGTTACC (((..(((....)))))) | -10.2 kcal/mol | 25.5 °C |

| Sequence | folding enthalpy [1] | Tm [2] |
| --- | --- | --- |
| GCATAGCGAAAGCCAGGC ((.(.((....)).).)) | -12.3 kcal/mol | 32.9 °C |
| GATCTAAAATTAGATC ((((((....)))))) | -29.9 kcal/mol | 35.7 °C |
| GGGGTTGAAAAACCCC ((((((....)))))) | -34.5 kcal/mol | 66.7 °C |
| GCGGTCGAAAGACTACGC ((((((....)))..))) | -25.1 kcal/mol | 54.3 °C |
| GTTAAACGAAAGTTCAAC (((.(((....))).))) | -22.6 kcal/mol | 30.3 °C |
| CGTAAACGGAAACGTACG (((..(((....)))))) | -23.5 kcal/mol | 34.8 °C |
| GATCAGAGCCTGATC ((((((...)))))) | -25.4 kcal/mol | 47.4 °C |
| GGCCAAGCGAAAGCTGCC (((..(((....)))))) | -21.7 kcal/mol | 54.3 °C |
| GGGTAAACGAAAGTTCCC (((..(((....)))))) | -20.7 kcal/mol | 39.8 °C |
| GGCCACGGAAACGCAGCC (((..((....))..))) | -20.5 kcal/mol | 39.5 °C |
| GTCTGGGGAAACCCAGGC (.(((((....))))).) | -28.1 kcal/mol | 55.5 °C |
| GATCCTCGCAGGATC ((((((...)))))) | -33.8 kcal/mol | 55.5 °C |
| GCCTTGCGAAAGCAGTGC ((..(((....)))..)) | -11.6 kcal/mol | 45.1 °C |
| GTAGTCTCGAAAGAGTAC (((..(((....)))))) | -17.3 kcal/mol | 31.9 °C |
| GTGAGGGAAACCTCAC ((((((....)))))) | -31.7 kcal/mol | 60.2 °C |
| GCTATCACGAAAGTGAGC (((..(((....)))))) | -14.1 kcal/mol | 36.1 °C |
| GCCCAGCGAAAGCTCGGC (((.(((....))).))) | -40.4 kcal/mol | 51.3 °C |
| GATCATGGCATGATC ((((((...)))))) | -44 kcal/mol | 51.3 °C |
| GTCCCACGAAAGTGAGAC (((.(((....))).))) | -30.2 kcal/mol | 49.4 °C |
| GGAGTTGGAAACGACTTC (.(((.(....).))).) | -35.4 kcal/mol | 59.7 °C |
| GATCATGTTATGATC ((((((...)))))) | -36.1 kcal/mol | 50.3 °C |
| GCAACTGGAAACAATTGC ((((.((....)).)))) | -32.8 kcal/mol | 34.5 °C |
| GCCTTGCGAAAGCGGGGC (((..((....))..))) | -33.2 kcal/mol | 65.2 °C |
